Test results as given in ChEMBL document CHEMBL3526126, “Amide hydrolysis of a novel chemical series of microsomal prostaglandin E synthase-1 inhibitors induces kidney toxicity in the rat” (Drug Metab Dispos, 2013).
≈ marks a conversion by molar mass, not a printed value.

Legend:
[1] = Cmax in female Wistar Hannover rat at 1000 umol/kg, po qd measured on day 1; conditions: in vivo
[2] = system: Rattus norvegicus; test: Toxicity in Wistar Hannover rat kidney assessed as presence of dilated tubules with cellular remnants within lumen at 1000 umol/kg, po qd administered for 7 days measured on day 7 by necroscopic analysis; type: organism-based; conditions: in vivo, 168 h
[3] = Cmax in Sprague-Dawley rat at 1000 umol/kg, po qd administered for 7 days measured on day 7; type: ADME, organism-based; set-up: dose 1000 umol/kg, route oral; conditions: in vivo
Method in brief: (§1)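 Toxicity study 2: 2 female satellite rats per dose group. Dosing was once daily by oral gavage (10 ml/kg) for 7 days. Tail-vein EDTA blood was taken at 2, 4, 6, 7 and 24 h on day 1 and on day 7, then chilled and centrifuged to plasma. Parent and M1 were quantified by LC-MS/MS, with M1 measured in negative electrospray mode.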

[4] = system: Rattus norvegicus; test: Toxicity in Wistar Hannover rat kidney assessed as presence of dilated tubules mixed with basophils at 1000 umol/kg, po qd administered for 7 days measured on day 7 by necroscopic analysis; type: organism-based; conditions: in vivo, 168 h
[5] = Effect on rat mPGES-1
[6] = system: Rattus norvegicus; test: Toxicity in Wistar Hannover rat kidney assessed as multiple pyogranuloma in renal pelvis at 1000 umol/kg, po qd administered for 7 days measured after day 8 by hematoxylin/eosin staining-based light microscopic analysis; type: organism-based; conditions: in vivo, 168 h
Method in brief: (§2)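 Wistar Hannover rats, about 8 weeks old, were gavaged once daily (10 ml/kg) for 7 days. One day after the last dose they were killed by carotid exsanguination under isoflurane/oxygen. Kidneys were fixed in buffered formalin, embedded in paraffin, sectioned, stained with hematoxylin and eosin, and examined by light microscopy.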

[7] = Cmax in female Wistar Hannover rat at 500 umol/kg, po qd measured on day 1; conditions: in vivo
[8] = AUC (0 to 24 hrs) in Sprague-Dawley rat at 1000 umol/kg, po qd administered for 7 days measured on day 7; type: ADME, organism-based; set-up: time < 24 hr, dose 1000 umol/kg, route oral; conditions: plasma
Method in brief: as §1

[9] = system: Rattus norvegicus; test: Toxicity in Wistar Hannover rat kidney assessed as papillitis at 1000 umol/kg, po qd administered for 7 days measured after day 8 by hematoxylin/eosin staining-based light microscopic analysis; type: organism-based; conditions: in vivo, 168 h
Method in brief: as §2

[10] = system: Rattus norvegicus; test: Toxicity in Wistar Hannover rat kidney assessed as hemorrhage in renal pelvis at 1000 umol/kg, po qd administered for 7 days measured after day 8 by hematoxylin/eosin staining-based light microscopic analysis; type: organism-based; conditions: in vivo, 168 h
Method in brief: as §2

[11] = system: Rattus norvegicus; test: Toxicity in Wistar Hannover rat kidney assessed as tubular degeneration /regeneration at 500 umol/kg, po qd administered for 7 days […]; type: organism-based; conditions: in vivo, 168 h
Method in brief: as §2

[12] = Solubility in rat urine at pH 7 after 5 hrs; type: physicochemical
Method in brief: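 Samples in rat urine at pH 7.0 were incubated at 37°C for 5 hours. They were analysed by HPLC on a C18 column with photodiode array and single mass detection.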

[13] = system: Rattus norvegicus; test: Toxicity in Wistar Hannover rat kidney assessed as free crystals in renal pelvis at 1000 umol/kg, po qd administered for 7 days measured after day 8 by hematoxylin/eosin staining-based light microscopic analysis; type: organism-based; conditions: in vivo, 168 h
Method in brief: as §2

[14] = system: Rattus norvegicus; test: Toxicity in Wistar Hannover rat kidney assessed as inflammation in renal pelvis at 1000 umol/kg, po qd administered for 7 days measured after day 8 by hematoxylin/eosin staining-based light microscopic analysis; type: organism-based; conditions: in vivo, 168 h
Method in brief: as §2

[15] = AUC (0 to 24 hrs) in male Wistar Hannover rat at 1000 umol/kg, po qd measured on day 1; conditions: plasma
[16] = AUC (0 to 24 hrs) in male Wistar Hannover rat at 500 umol/kg, po qd administered for 7 days measured on day 7; conditions: plasma
[17] = Cmax in male Wistar Hannover rat at 500 umol/kg, po qd administered for 7 days measured on day 7; conditions: in vivo
[18] = system: Rattus norvegicus; test: Drug metabolism in Wistar Hannover rat assessed as formation of 4-(phenylethynyl)benzoic acid conjugated with mono-oxidized and sulfate conjugated matabolite in plasma at 500 umol/kg, po qd administered for 7 days measured on day 7 by LC-MS analysis; type: ADME, organism-based; conditions: in vivo, 168 h
[19] = Cmax in Wistar Hannover rat at 1000 umol/kg, po qd measured on day 1; conditions: in vivo
[20] = Drug metabolism in freshly prepared human hepatocytes assessed as amide hydrolysis at 1 to 10 uM by LC-MS analysis; type: ADME, cell-based, Hepatocyte
Method in brief: (§3)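 Hepatocytes at 1 × 10^6 cells/ml in William's medium incubated at 37°C with gentle shaking under 5% CO2. Substrate was at […]. Metabolites were analysed by LC-MS.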

[21] = AUC (0 to 24 hrs) in female Wistar Hannover rat at 500 umol/kg, po qd measured on day 1; conditions: plasma
[22] = Drug metabolism in cryopreserved human hepatocytes assessed as amide hydrolysis at 1 to 10 uM by LC-MS analysis; type: ADME, cell-based, Hepatocyte
Method in brief: as §3

[23] = system: Rattus norvegicus; test: Drug metabolism in Wistar Hannover rat assessed as formation of mono-oxidized metabolite +16 in plasma at 500 umol/kg, po qd administered for 7 days measured on day 7 by LC-MS analysis; type: ADME, organism-based; conditions: in vivo, 168 h
[24] = Cmax in male Wistar Hannover rat at 1000 umol/kg, po qd measured on day 1; conditions: in vivo
[25] = system: Rattus norvegicus; test: Toxicity in Wistar Hannover rat kidney assessed as pale organ discoloration at 1000 umol/kg, po qd administered for 7 days measured on day 7 by necroscopic analysis; type: organism-based; conditions: in vivo, 168 h
[26] = AUC (0 to 24 hrs) in female Wistar Hannover rat at 1000 umol/kg, po qd measured on day 1; conditions: plasma
[27] = Drug metabolism in Sprague-Dawley rat hepatocytes assessed as formation of benzene-1,2-disulfonamide metabolite M1 at 1 to 10 uM by radio monitoring method; type: ADME, cell-based, Hepatocyte
Method in brief: (§4)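 Hepatocytes at 1 × 10^6 cells/ml in William's medium were incubated at 37°C with gentle shaking under 5% CO2, with substrate at […]. Separation was on an Atlantis T3 column (100 × 4.6 mm) at 1 ml/min, split 1:20 to the ion source and a flow scintillation monitor. Scintillation cocktail was added at 4 ml/min through a 0.5 ml flow cell.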

[28] = system: Rattus norvegicus; test: Drug metabolism in Wistar Hannover rat assessed as formation of 4-(phenylethynyl)benzoic acid metabolite conjugated with mono-oxidized metabolite in plasma at 500 umol/kg, po qd administered for 7 days measured on day 7 by LC-MS analysis; type: ADME, organism-based; conditions: in vivo, 168 h
[29] = Drug metabolism in Sprague-Dawley rat hepatocytes assessed as formation of 4-(phenylethynyl)benzoic acid metabolite hyd at 1 to 10 uM by radio monitoring method; type: ADME, cell-based, Hepatocyte
Method in brief: as §4

[30] = system: Rattus norvegicus; test: Toxicity in Wistar Hannover rat kidney assessed as increase in organ weight at 1000 umol/kg, po qd administered for 7 days measured on day 7 by necroscopic analysis; type: organism-based; conditions: in vivo, 168 h
[31] = AUC (0 to 24 hrs) in female Wistar Hannover rat at 500 umol/kg, po qd administered for 7 days measured on day 7; conditions: plasma
[32] = AUC (0 to 24 hrs) in Wistar Hannover rat at 1000 umol/kg, po qd measured on day 1; conditions: plasma

## NS(=O)(=O)c1ccccc1S(=O)(=O)NC(=O)c1ccc(C#Cc2ccccc2)cc1
[1]
  Cmax: 75 µM
[2]
  Activity: Toxic
[3]
  Cmax: 95 µM
[4]
  Activity: Toxic
[5]
  Activity: Not Active
[6]
  Activity: Toxic
[7]
  Cmax: 38 µM
[8]
  AUC at 24 h: 990 µM·h
[9]
  Activity: Toxic
[10]
  Activity: Toxic
[11]
  Activity: Toxic
[12]
  solubility at 5 h: 45 µM (≈ 19.8 µg/mL)
[13]
  Activity: Toxic
[14]
  Activity: Toxic
[15]
  AUC(0-t) at 24 h: 610 µM·h
[16]
  AUC at 24 h: 480 µM·h
[17]
  Cmax: 68 µM
[18]
  Drug metabolism: metabolite_detected
[19]
  Cmax: 105 µM
[20]
  Drug metabolism: metabolite_not_detected
[21]
  AUC(0-t) at 24 h: 450 µM·h
[22]
  Drug metabolism: metabolite_not_detected
[23]
  Drug metabolism: metabolite_detected
[24]
  Cmax: 46 µM
[25]
  Activity: Toxic
[26]
  AUC(0-t) at 24 h: 1020 µM·h
[27]
  Drug metabolism: metabolite_not_detected
[28]
  Drug metabolism: metabolite_detected
[29]
  Drug metabolism: metabolite_detected
[30]
  Activity: Toxic
[31]
  AUC at 24 h: 430 µM·h
[32]
  AUC(0-t) at 24 h: 1370 µM·h
